assay: Antioxidant activity assessed as inhibition of ABTS radical cation generation at 1 mg/ml by colorimetric method relative to control; assay type: physicochemical; conditions: not given
How it was run: (§1)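 ABTS radical cation solution read at 734 nm. Test samples were added as a 1 mg/ml solution in MeOH/buffer (1:1 v/v); ascorbic acid (2 mM solution) and curcumin (1 mg/ml) were the standards. % inhibition = (Acontrol − Atest)/Acontrol × 100. Blank was solvent without ABTS.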

First: CCN1C/C(=C\c2ccc(OC)cc2)C2=NN(c3nc(-c4ccc(Cl)cc4)cs3)C(c3ccc(OC)cc3)C2C1 (stereo not given)
Second: COc1ccc(/C=C2\CN(C)CC3C2=NN(c2nc(-c4ccc(Cl)cc4)cs2)C3c2ccc(OC)cc2)cc1 (stereo not given)
The “inhibition (INH)” value of the first is higher: 82.6% for the first, 69.56% for the second.

Going from `CCN1C/C(=C\c2ccc(OC)cc2)C2=NN(c3nc(-c4ccccc4)cs3)C(c3ccc(OC)cc3)C2C1` (stereo not given) to `COc1ccc(/C=C2\CCC3C2=NN(c2nc(-c4ccc(Cl)cc4)cs2)C3c2ccc(OC)cc2)cc1` (stereo not given), the “inhibition (INH)” value falls from 60.52% to 27.47%.

Compared with `N#Cc1c(N)nc2c(c1-c1ccc(O)cc1)CCC/C2=C\c1ccc(O)cc1`, `COc1cc(/C=C2\CCCc3c2nc(N)c(C#N)c3-c2ccc(O)c(OC)c2)ccc1O` is higher in “inhibition (INH)” value: 8.69% for the first, 46.6% for the second.

Compared with `COc1ccc(/C=C2\CCCC3C2=NN(C2=NC(=O)/C(=C/c4ccc(Br)cc4)S2)C3c2ccc(OC)cc2)cc1` (stereo not given), `COc1ccc(/C=C2\CCCC3C2=NN(C2=NC(=O)/C(=C/c4ccc(Cl)cc4)S2)C3c2ccc(OC)cc2)cc1` (stereo not given) is higher in “inhibition (INH)” value: 5.21% for the first, 25.73% for the second.

Going from `COc1ccc(/C=C/C2=NN(C(N)=S)C(c3ccc(OC)cc3)C2)cc1` (stereo not given) to `CCN1C/C(=C\c2ccc(OC)cc2)C2=NN(C(N)=S)C(c3ccc(OC)cc3)C2C1` (stereo not given), the “inhibition (INH)” value rises from 84.52% to 88.17%.

Compared with `COc1ccc(/C=C2\CCCc3c2nc(N)c(C#N)c3-c2ccc(OC)c(OC)c2)cc1OC`, `COc1ccc(/C=C2\CCCC3C2=NN(C2=NC(=O)/C(=C/c4ccc(OC)c(OC)c4)S2)C3c2ccc(OC)cc2)cc1` (stereo not given) is higher in “inhibition (INH)” value: 9.73% for the first, 19.13% for the second.

Compared with `COc1ccc(/C=C/C2=NN(c3nc(-c4ccccc4)cs3)C(c3ccc(OC)cc3)C2)cc1` (stereo not given), `COc1cc(/C=C/C(=O)CC(=O)/C=C/c2ccc(O)c(OC)c2)ccc1O` [CURCUMIN] is higher in “inhibition (INH)” value: 76% for the first, 86.6% for the second.

assay: Antioxidant activity assessed as inhibition of ABTS radical cation generation at 2 mM by colorimetric method relative to control; assay type: physicochemical; conditions: 2000 µM; how it was run: as §1

In the case of `O=C1O[C@H]([C@@H](O)CO)C(O)=C1O` [ASCORBIC ACID], the “inhibition (INH)” value is reported as 88.34%.

assay: Cytotoxicity against mouse EAC cells assessed as dead cells at 25 uM after 24 hrs by trypan blue dye exclusion method relative to control; assay type: functional, Ehrlich; conditions: not given
How it was run: (§2)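 EAC cells came from ascitic fluid of female Swiss albino mice 7-8 days after inoculation and were washed in HEPES-buffered Hanks' salt solution. They were preincubated 24 h in RPMI 1640 with 10% fetal calf serum at 2 × 10⁵ cells/ml, 37 °C, 5% CO₂. Cells were then exposed to drug for 24 h, PBS-washed and counted by trypan blue exclusion. Survival = viable T/C × 100; triplicate mean.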

First: CCN1C/C(=C\c2ccc(OC)cc2)C2=NN(c3nc(-c4ccc(Cl)cc4)cs3)C(c3ccc(OC)cc3)C2C1 (stereo not given)
Second: COc1ccc(/C=C2\CN(C)CC3C2=NN(c2nc(-c4ccc(Cl)cc4)cs2)C3c2ccc(OC)cc2)cc1 (stereo not given)
The Activity of the first is higher: 98.3% for the first, 29.2% for the second.

Compared with `CCN1C/C(=C\c2ccc(OC)cc2)C2=NN(c3nc(-c4ccccc4)cs3)C(c3ccc(OC)cc3)C2C1` (stereo not given), `COc1ccc(/C=C2\CCC3C2=NN(c2nc(-c4ccc(Cl)cc4)cs2)C3c2ccc(OC)cc2)cc1` (stereo not given) is lower in Activity: 27.8% for the first, 25% for the second.

Going from `N#Cc1c(N)nc2c(c1-c1ccc(O)cc1)CCC/C2=C\c1ccc(O)cc1` to `COc1cc(/C=C2\CCCc3c2nc(N)c(C#N)c3-c2ccc(O)c(OC)c2)ccc1O`, the Activity rises from 21.7% to 60.2%.

Going from `COc1ccc(/C=C2\CCCC3C2=NN(C2=NC(=O)/C(=C/c4ccc(Br)cc4)S2)C3c2ccc(OC)cc2)cc1` (stereo not given) to `COc1ccc(/C=C2\CCCC3C2=NN(C2=NC(=O)/C(=C/c4ccc(Cl)cc4)S2)C3c2ccc(OC)cc2)cc1` (stereo not given), the Activity rises from 22% to 23.8%.

Going from `COc1ccc(/C=C/C2=NN(C(N)=S)C(c3ccc(OC)cc3)C2)cc1` (stereo not given) to `CCN1C/C(=C\c2ccc(OC)cc2)C2=NN(C(N)=S)C(c3ccc(OC)cc3)C2C1` (stereo not given), the Activity rises from 28.7% to 31.7%.

First: COc1ccc(/C=C2\CCCc3c2nc(N)c(C#N)c3-c2ccc(OC)c(OC)c2)cc1OC
Second: COc1ccc(/C=C2\CCCC3C2=NN(C2=NC(=O)/C(=C/c4ccc(OC)c(OC)c4)S2)C3c2ccc(OC)cc2)cc1 (stereo not given)
The Activity of the first is higher: 24.9% for the first, 20.4% for the second.

`COc1ccc(/C=C/C2=NN(c3nc(-c4ccccc4)cs3)C(c3ccc(OC)cc3)C2)cc1` (stereo not given) showed an Activity of 30.4%.

assay: Cytotoxicity against mouse EAC cells assessed as dead cells at 50 uM after 24 hrs by trypan blue dye exclusion method relative to control; assay type: functional, Ehrlich; conditions: not given; how it was run: as §2

Going from `CCN1C/C(=C\c2ccc(OC)cc2)C2=NN(c3nc(-c4ccc(Cl)cc4)cs3)C(c3ccc(OC)cc3)C2C1` (stereo not given) to `COc1ccc(/C=C2\CN(C)CC3C2=NN(c2nc(-c4ccc(Cl)cc4)cs2)C3c2ccc(OC)cc2)cc1` (stereo not given), the Activity falls from 100% to 58%.

Going from `CCN1C/C(=C\c2ccc(OC)cc2)C2=NN(c3nc(-c4ccccc4)cs3)C(c3ccc(OC)cc3)C2C1` (stereo not given) to `COc1ccc(/C=C2\CCC3C2=NN(c2nc(-c4ccc(Cl)cc4)cs2)C3c2ccc(OC)cc2)cc1` (stereo not given), the Activity falls from 50.2% to 47.1%.

Going from `N#Cc1c(N)nc2c(c1-c1ccc(O)cc1)CCC/C2=C\c1ccc(O)cc1` to `COc1cc(/C=C2\CCCc3c2nc(N)c(C#N)c3-c2ccc(O)c(OC)c2)ccc1O`, the Activity rises from 43.4% to 84%.

First: COc1ccc(/C=C2\CCCC3C2=NN(C2=NC(=O)/C(=C/c4ccc(Br)cc4)S2)C3c2ccc(OC)cc2)cc1 (stereo not given)
Second: COc1ccc(/C=C2\CCCC3C2=NN(C2=NC(=O)/C(=C/c4ccc(Cl)cc4)S2)C3c2ccc(OC)cc2)cc1 (stereo not given)
The Activity of the first is lower: 43.8% for the first, 46% for the second.

First: COc1ccc(/C=C/C2=NN(C(N)=S)C(c3ccc(OC)cc3)C2)cc1 (stereo not given)
Second: CCN1C/C(=C\c2ccc(OC)cc2)C2=NN(C(N)=S)C(c3ccc(OC)cc3)C2C1 (stereo not given)
The Activity of the first is lower: 57.5% for the first, 66.5% for the second.

Compared with `COc1ccc(/C=C2\CCCc3c2nc(N)c(C#N)c3-c2ccc(OC)c(OC)c2)cc1OC`, `COc1ccc(/C=C2\CCCC3C2=NN(C2=NC(=O)/C(=C/c4ccc(OC)c(OC)c4)S2)C3c2ccc(OC)cc2)cc1` (stereo not given) is lower in Activity: 45.1% for the first, 40% for the second.

With `COc1ccc(/C=C/C2=NN(c3nc(-c4ccccc4)cs3)C(c3ccc(OC)cc3)C2)cc1` (stereo not given) the Activity was 61.6%.

assay: Cytotoxicity against mouse EAC cells assessed as dead cells at 100 uM after 24 hrs by trypan blue dye exclusion method relative to control; assay type: functional, Ehrlich; conditions: not given; how it was run: as §2

First: CCN1C/C(=C\c2ccc(OC)cc2)C2=NN(c3nc(-c4ccc(Cl)cc4)cs3)C(c3ccc(OC)cc3)C2C1 (stereo not given)
Second: COc1ccc(/C=C2\CN(C)CC3C2=NN(c2nc(-c4ccc(Cl)cc4)cs2)C3c2ccc(OC)cc2)cc1 (stereo not given)
The Activity of the first is higher: 100% for the first, 97.9% for the second.

Going from `CCN1C/C(=C\c2ccc(OC)cc2)C2=NN(c3nc(-c4ccccc4)cs3)C(c3ccc(OC)cc3)C2C1` (stereo not given) to `COc1ccc(/C=C2\CCC3C2=NN(c2nc(-c4ccc(Cl)cc4)cs2)C3c2ccc(OC)cc2)cc1` (stereo not given), the Activity falls from 95.4% to 93.5%.

Compared with `N#Cc1c(N)nc2c(c1-c1ccc(O)cc1)CCC/C2=C\c1ccc(O)cc1`, `COc1cc(/C=C2\CCCc3c2nc(N)c(C#N)c3-c2ccc(O)c(OC)c2)ccc1O` is higher in Activity: 81% for the first, 99.7% for the second.

Going from `COc1ccc(/C=C2\CCCC3C2=NN(C2=NC(=O)/C(=C/c4ccc(Br)cc4)S2)C3c2ccc(OC)cc2)cc1` (stereo not given) to `COc1ccc(/C=C2\CCCC3C2=NN(C2=NC(=O)/C(=C/c4ccc(Cl)cc4)S2)C3c2ccc(OC)cc2)cc1` (stereo not given), the Activity rises from 81.6% to 84%.

Compared with `COc1ccc(/C=C/C2=NN(C(N)=S)C(c3ccc(OC)cc3)C2)cc1` (stereo not given), `CCN1C/C(=C\c2ccc(OC)cc2)C2=NN(C(N)=S)C(c3ccc(OC)cc3)C2C1` (stereo not given) is higher in Activity: 98% for the first, 99% for the second.

Compared with `COc1ccc(/C=C2\CCCc3c2nc(N)c(C#N)c3-c2ccc(OC)c(OC)c2)cc1OC`, `COc1ccc(/C=C2\CCCC3C2=NN(C2=NC(=O)/C(=C/c4ccc(OC)c(OC)c4)S2)C3c2ccc(OC)cc2)cc1` (stereo not given) is lower in Activity: 84.2% for the first, 75.8% for the second.

With `COc1ccc(/C=C/C2=NN(c3nc(-c4ccccc4)cs3)C(c3ccc(OC)cc3)C2)cc1` (stereo not given) the Activity was 98.3%.

assay: Antitumor activity against mouse EAC cells allografted in Swiss albino mouse assessed as tumor growth inhibition at 75 mg/kg, po administered for 21 days measured 21 day post dose relative to control; assay type: functional; conditions: Ehrlich, 504 h, read-out: TGI
How it was run: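 EAC was kept by i.p. passage in female Swiss albino mice. Washed ascitic cells (5 × 10⁵ viable per 0.1 ml saline) were injected s.c. At 50–100 mm³, mice were split into groups of 10 and given compound 75 mg/kg orally in CMC for 21 consecutive days; controls got saline 5 ml/kg. Tumor size was read at day 0 and day 21. Inhibition was derived from ΔT/ΔC × 100.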

Going from `CCN1C/C(=C\c2ccc(OC)cc2)C2=NN(c3nc(-c4ccc(Cl)cc4)cs3)C(c3ccc(OC)cc3)C2C1` (stereo not given) to `COc1ccc(/C=C2\CN(C)CC3C2=NN(c2nc(-c4ccc(Cl)cc4)cs2)C3c2ccc(OC)cc2)cc1` (stereo not given), the inhibition in vivo at 75 mg/kg falls from 82% to 70%.

First: COc1ccc(/C=C/C2=NN(C(N)=S)C(c3ccc(OC)cc3)C2)cc1 (stereo not given)
Second: CCN1C/C(=C\c2ccc(OC)cc2)C2=NN(C(N)=S)C(c3ccc(OC)cc3)C2C1 (stereo not given)
The inhibition in vivo at 75 mg/kg of the first is lower: 76% for the first, 77% for the second.

First: COc1cc(/C=C2\CCCc3c2nc(N)c(C#N)c3-c2ccc(O)c(OC)c2)ccc1O
Second: COc1ccc(/C=C/C2=NN(c3nc(-c4ccccc4)cs3)C(c3ccc(OC)cc3)C2)cc1 (stereo not given)
The inhibition in vivo at 75 mg/kg of the first is higher: 80% for the first, 65% for the second.

Source: ChEMBL document CHEMBL3612035, “Synthesis and biological evaluation of new curcumin analogues as antioxidant and antitumor agents: molecular modeling study” (Eur J Med Chem, 2015)
